The text below walks through data of ChEMBL document CHEMBL1671768, “In vitro activity of pyronaridine against multidrug-resistant Plasmodium falciparum and Plasmodium vivax” (Antimicrob Agents Chemother, 2010).

Common to all, as to type: functional, organism-based
Assay [1] deals with Plasmodium vivax. Description: Antimalarial activity against Plasmodium vivax with >50% parasites at ring stage infected in human erythrocytes assessed as growth inhibition after 30 to 50 hrs by microscopic analysis using giemsa staining. In outline:
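Post hoc subset of P. vivax isolates with >50% ring stage at enrollment and assay duration of 30–50 h. Culture was in McCoy's 5A + 20% AB+ serum, 2% hematocrit, 11 two-fold drug dilutions, candle jar, 37.5°C.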

Assay [2] has as its system Plasmodium falciparum. Description: Antimalarial activity against Plasmodium falciparum infected in human erythrocytes assessed as growth inhibition by microscopic analysis using giemsa staining.
Assay [3] relates to Plasmodium vivax. Description: Antimalarial activity against Plasmodium vivax trophozoites infected in human erythrocytes assessed as growth inhibition by microscopic analysis using giemsa staining. Summed up:
(§1)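 P. vivax field isolates from Papuan patients, leukocyte-depleted on CF11, were placed in McCoy's 5A + 20% AB+ serum at 2% hematocrit. Plates held 11 two-fold drug dilutions, incubated in a candle jar at 37.5°C until >40% of control rings were mature schizonts. Giemsa thick films were read for schizonts (≥5 chromatin dots/200 parasites) relative to control. IC50 used an inhibitory sigmoid Emax model, accepting fits with Emax/E0 within 15%.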

In assay [4] the test system is Plasmodium falciparum. Put plainly: Antimalarial activity against Plasmodium falciparum trophozoites infected in human erythrocytes assessed as growth inhibition by microscopic analysis using giemsa staining. Summed up:
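Fresh field isolates from uncomplicated malaria patients in Papua, with leukocytes removed on CF11. Cells were kept at 2% hematocrit in RPMI 1640 + 10% AB+ human serum on predosed plates with 11 two-fold drug dilutions, in a candle jar at 37.5°C for 21–46 h. Harvest was when >40% of control rings reached schizont.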

The subject of assay [5] is Plasmodium falciparum. Description: Antimalarial activity against Plasmodium falciparum at the ring stage infected in human erythrocytes assessed as growth inhibition by microscopic analysis using giemsa staining.
Assay [6] has as its system Plasmodium vivax. Put plainly: Antimalarial activity against Plasmodium vivax infected in human erythrocytes assessed as growth inhibition by microscopic analysis using giemsa staining. Summed up:
as §1

Assay [7] has as its system Plasmodium vivax. Put plainly: Antimalarial activity against Plasmodium vivax at the ring stage infected in human erythrocytes assessed as growth inhibition by microscopic analysis using giemsa staining. In outline:
as §1

With `CCN(CC)Cc1cc(Nc2ccnc3cc(Cl)ccc23)ccc1O`, the IC50 in assay [1] was found to be 0.012 µM; in assay [2] it was 0.0057 µM; in assay [3], 0.0252 µM; in assay [4] it was 0.0126 µM; in assay [5], 0.0081 µM; in assay [6], 0.014 µM.

`C[C@H]1[C@H](OC(=O)CCC(=O)O)O[C@@H]2O[C@@]3(C)CC[C@H]4[C@H](C)CC[C@@H]1[C@@]24OO3` [ARTESUNATE]: the 50% inhibitory concentration (IC50) in assay [1] was determined as 0.00127 µM; in assay [2], 0.00068 µM; in assay [6], 0.00103 µM.

In the case of `CCN(CC)CCCC(C)Nc1ccnc2cc(Cl)ccc12` (stereo not given) [CHLOROQUINE], the figures for the IC50 in assay [3], in assay [6] and in assay [7] were 2.43 µM, 0.142 µM and 0.0492 µM, respectively.

With `OC(c1cc(C(F)(F)F)nc2c(C(F)(F)F)cccc12)C1CCCCN1` (stereo not given) [MEFLOQUINE], the IC50 in assay [1] is 0.008 µM; in assay [4], 0.0085 µM; in assay [6], 0.0121 µM; in assay [7], 0.0079 µM.

`Clc1ccc2c(N3CCN(CCCN4CCN(c5ccnc6cc(Cl)ccc56)CC4)CC3)ccnc2c1` [PIPERAQUINE]: the half-maximal inhibitory concentration (IC50) came to 0.0196 µM in assay [1]; 0.0171 µM in assay [2]; 0.0217 µM in assay [3]; 0.0772 µM in assay [4]; 0.0118 µM in assay [5]; 0.0248 µM in assay [6]. Besides, the IC50 in assay [7] came out at 0.014 µM.

`COc1ccc2nc3cc(Cl)ccc3c(Nc3cc(CN4CCCC4)c(O)c(CN4CCCC4)c3)c2n1` [PYRONARIDINE]: the IC50 in assay [1] worked out at 0.0024 µM; in assay [2], 0.00192 µM; in assay [3], 0.0047 µM; in assay [4] it was 0.008 µM; in assay [5], 0.0016 µM; in assay [6], 0.00258 µM. In addition, in assay [7], the IC50 came to 0.0025 µM.
